Source: ChEMBL document CHEMBL4699407, “Isoquinoline thiosemicarbazone displays potent anticancer activity with in vivo efficacy against aggressive leukemias” (RSC Med Chem, 2020)
Active and inactive are the calls of the source. The rule behind the calls is not given here.

Experiments:
[1] = system: MIA PaCa-2; test: Induction of apoptosis in human MIA PaCa-2 cells assessed as reduction in viable cells at 25 nM in presence of Cu2+ and ATRi incubated for 72 hrs by annexin V and propidium iodide staining based flow cytometry analysis relative to control; assay type: functional
Summary of the method: (§1)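 Cells given 25 nM compound with or without 20 μM Cu(II) and/or the ATR inhibitor VE-822 at 250 nM for 72 h. Stained with annexin V-FITC and propidium iodide, then analysed on a five-laser flow cytometer to score viable, early apoptotic, late apoptotic and necrotic fractions against vehicle.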

[2] = Cytotoxicity against human PaTu 8902 cells assessed as reduction in cell viability in presence of Cu2+ incubated for 72 hrs by cell titer-glo luminescent cell viability assay; assay type: functional, cell-based; conditions: PaTu 8902, 72 h
Summary of the method: (§2)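 Cells were grown in DMEM or RPMI with 10% FBS, without antibiotics, at 37 °C, 20% O2, 5% CO2. Adherent lines were seeded at 500 cells/well. Serially diluted compound was given with 20 μM Cu(II) (CuCl2) for 72 h; leukemia models received pre-formed 1:1 copper complex. ATP was read by CellTiter-Glo luminescence. IC50 is relative to DMSO-treated cells.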

[3] = system: MIA PaCa-2; test: Induction of DNA damage in human MIA PaCa-2 cells assessed as decrease in CTP level at 25 nM in presence of Cu2+ incubated for 48 hrs by LC-MS/MS analysis; assay type: functional, cell-based
Summary of the method: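 MIAPACA2 cells were given 25 nM compound plus 20 μM Cu(II) for 48 h in glucose-free DMEM with 10% dialyzed FBS and 11 mM [U-13C6]glucose. Nucleotide pools were quantified by LC-MS/MS with multiple reaction monitoring. Mean ± SD, n = 3, two-way ANOVA with Bonferroni correction.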

[4] = system: MIA PaCa-2; test: Induction of ROS generation in human MIA PaCa-2 cells at 25 nM in presence of Cu2+ incubated for 24 hrs by CM-H2DCFDA staining based flow cytometry analysis; assay type: functional, cell-based
Summary of the method: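 Treated with 25 nM compound ± 20 μM Cu(II) for 24 h. Cells loaded with 5 μM CM-H2DCFDA for 30 min, spun at 450g for 4 min, and returned to medium containing compound and/or Cu(II) for 30 min. Then spun, resuspended in PBS and read by flow cytometry as mean fluorescence intensity. Mean ± SD, n = 2, Student t-test.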

[5] = system: MIA PaCa-2; test: Induction of DNA damage in human MIA PaCa-2 cells assessed as increase in CHEK2 phosphorylation at 10 nM in presence of Cu2+ incubated for 48 hrs by immunoblot assay; assay type: functional, cell-based
Summary of the method: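 Treated with 10 nM compound plus 20 μM Cu(II). Lysed in RIPA buffer with protease and phosphatase inhibitors, then sonicated and centrifuged at 20 000g, 4 °C. Protein measured by micro BCA, and equal amounts run on bis-tris gels. Primary antibodies in 5% BSA/TBST; HRP-linked anti-rabbit or anti-mouse secondaries at 1:2500. Chemiluminescent detection on film; representative blot.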

[6] = system: MIA PaCa-2; test: Induction of apoptosis in human MIA PaCa-2 cells assessed as increase in late apoptotic cells at 25 nM in presence of Cu2+ incubated for 72 hrs by annexin V and propidium iodide staining based flow cytometry analysis relative to control; assay type: functional; summary of the method: as §1
[7] = system: YAPC; test: Cytotoxicity against human YAPC cells assessed as reduction in cell viability in presence of Cu2+ incubated for 72 hrs by cell titer-glo luminescent cell viability assay; assay type: functional, cell-based; summary of the method: as §2
[8] = system: MIA PaCa-2; test: Induction of apoptosis in human MIA PaCa-2 cells assessed as increase in early apoptotic cells at 25 nM incubated for 72 hrs by annexin V and propidium iodide staining based flow cytometry analysis relative to control; assay type: functional; summary of the method: as §1
[9] = system: MIA PaCa-2; test: Induction of DNA damage in human MIA PaCa-2 cells assessed as decrease in dCTP level at 25 nM in presence of Cu2+ incubated for 48 hrs by LC-MS/MS analysis; assay type: functional, cell-based
Summary of the method: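 Cells in DMEM or RPMI with 10% FBS, 37 °C, 5% CO2. Treated with 25 nM compound plus 20 μM Cu(II) for 48 h. Nucleotide pools quantified by LC-MS/MS with multiple reaction monitoring. Cells were in glucose-free DMEM with 10% dialyzed FBS and 11 mM [U-13C6]glucose for 48 h, and glucose-labeled pools were compared. Mean ± SD, n = 3, two-way ANOVA with Bonferroni correction.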

[10] = system: MIA PaCa-2; test: Cytotoxicity against human MIA PaCa2 cells assessed as reduction in cell viability at 25 nM in presence of Fe2+ incubated for 72 hrs by cell titer-glo luminescent cell viability assay; assay type: functional, cell-based
Summary of the method: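 MIAPACA2 cells were exposed to compound for 72 h with 20 μM Fe(II) or Zn(II) supplement. Proliferation was read by CellTiter-Glo ATP luminescence.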

[11] = system: MIA PaCa-2; test: Induction of mitochondrial ROS generation in human MIA PaCa-2 cells at 25 nM in presence of Cu2+ incubated for 24 hrs by MitoSox red dye based flow cytometry analysis; assay type: functional; conditions: Mitochondria
Summary of the method: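 Exposure was 25 nM compound plus 20 μM Cu(II) for 24 h. Cells washed, stained with MitoSOX for 30 min at 37 °C, washed with PBS and analysed by flow cytometry. Mean ± SD, n = 2, Student t-test.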

## CN(C)C(=S)NN=Cc1nccc2cc(F)ccc12
[1]
  Activity: 27.8%
[2]
  IC50: 1 nM
[3]
  Activity: inactive
[4]
  Activity: Active
[5]
  Activity: Active
[6]
  Activity: 3.68%
[7]
  IC50: 1 nM
[8]
  Activity: 1.85%
[9]
  Activity: inactive
[10]
  Activity: Active
[11]
  Activity: Active
